Reference: ChEMBL document CHEMBL1121680, “2,4-Diamino-5-benzylpyrimidines and analogues as antibacterial agents. 5. 3',5'-Dimethoxy-4'-substituted-benzyl analogues of trimethoprim” (J Med Chem, 1981)
Blank lines part the entries; values can stand above or below the compound they belong to.

What was measured:
Dihydrofolate reductase [1] = biological target: T1, Dihydrofolate reductase (Rattus norvegicus, UniProt Q920D2); experiment: Inhibition of rat liver Dihydrofolate reductase.; conditions: read-out: I50
T1 sequence (Q920D2 whole entry): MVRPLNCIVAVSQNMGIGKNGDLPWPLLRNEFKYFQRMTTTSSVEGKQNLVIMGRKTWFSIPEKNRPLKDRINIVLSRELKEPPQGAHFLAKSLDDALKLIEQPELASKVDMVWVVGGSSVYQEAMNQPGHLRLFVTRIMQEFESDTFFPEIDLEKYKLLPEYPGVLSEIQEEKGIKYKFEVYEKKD

Dihydrofolate reductase [2] = biological target: T1, Dihydrofolate reductase; experiment: Compound was tested for inhibitory activity against Dihydrofolate Reductase of rat liver; conditions: read-out: I50
Dihydrofolate reductase [3] = biological target: T2, Dihydrofolate reductase (Escherichia coli, UniProt P0ABQ4); experiment: Compound was tested for inhibitory activity against Dihydrofolate reductase of E. coli; Value ranges from 0.5-0.7M; conditions: read-out: I50
T2 sequence (P0ABQ4 whole entry): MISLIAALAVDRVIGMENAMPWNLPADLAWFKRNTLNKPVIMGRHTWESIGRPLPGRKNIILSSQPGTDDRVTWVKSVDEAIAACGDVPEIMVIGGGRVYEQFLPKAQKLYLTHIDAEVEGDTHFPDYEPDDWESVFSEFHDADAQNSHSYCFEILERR

[4] = biological target: T3, Dihydrofolate reductase (Rattus norvegicus) (UniProt Q920D2); experiment: Compound was tested for inhibitory activity against Dihydrofolate reductase of rat liver at 1000 µM; conditions: 1000 M
T3 sequence (whole entry): T1 sequence (Q920D2 whole entry)

[5] = biological target: T3, Dihydrofolate reductase (Rattus norvegicus); experiment: Compound was tested for inhibitory activity against Dihydrofolate reductase of rat liver at 40000 M
Mus musculus [6] = experiment: Concentration of compound in serum of mouse 10 min after oral administration of 2 mg dose; type: functional, organism-based
Method in brief: (§1)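 Single po dose (10 or 2 mg per mouse) to groups of three mice (18–20 g); ~0.2 mL blood drawn from supraorbital plexus at 10–360 min and pooled; serum drug level assayed microbiologically with Bacillus pumilus as test organism. Half-life calculated from curve slopes once compound apparently evenly distributed.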

Klebsiella pneumoniae [7] = experiment: Antimicrobial activity against Klebsiella pneumoniae CN3632 in mice in experiment 1; type: functional, Mus musculus
Mus musculus [8] = experiment: Concentration of compound in serum of mouse 180 min after oral administration of 2 mg dose; type: functional, organism-based; method in brief: as §1
Dihydrofolate reductase [9] = biological target: T1, Dihydrofolate reductase; experiment: Compound was tested for inhibitory activity against Dihydrofolate Reductase(DHFR) of rat liver; conditions: read-out: I50
Mus musculus [10] = experiment: Concentration of compound in serum of mouse 360 min after oral administration of 2 mg dose; type: functional, organism-based; method in brief: as §1
Klebsiella pneumoniae [11] = experiment: Antimicrobial activity against Klebsiella pneumoniae CN3632 in mice in experiment 2; type: functional, Mus musculus
Staphylococcus aureus [12] = experiment: Antimicrobial activity against Staphylococcus aureus CN491 in mice in experiment 3; type: functional, Mus musculus
Staphylococcus aureus [13] = experiment: Antimicrobial activity against Staphylococcus aureus CN491 in mice in experiment 2; type: functional, Mus musculus
Escherichia coli [14] = experiment: Antimicrobial activity against Escherichia coli CN348 in mice in experiment 1; type: functional, Mus musculus
Staphylococcus aureus [15] = experiment: Antimicrobial activity against Staphylococcus aureus CN491 in mice in experiment 1; type: functional, Mus musculus
Mus musculus [16] = experiment: Concentration of compound in serum of mouse 90 min after oral administration of 10 mg dose; type: functional, organism-based; method in brief: as §1
Streptococcus pyogenes [17] = experiment: Antimicrobial activity against streptococcus pyogenes CN10 in mice in experiment 2; type: functional, Mus musculus
Streptococcus pyogenes [18] = experiment: Antimicrobial activity against streptococcus pyogenes CN10 in mice in experiment 1; type: functional, Mus musculus
Proteus vulgaris [19] = experiment: Antimicrobial activity against Proteus vulgaris CN329 in mice in experiment 2; type: functional, Mus musculus
Mus musculus [20] = experiment: Concentration of compound in serum of mouse 30 min after oral administration of 10 mg dose; type: functional, organism-based; method in brief: as §1
Escherichia coli [21] = experiment: Antimicrobial activity against Escherichia coli CN348 in mice in experiment 2; type: functional, Mus musculus
Mus musculus [22] = experiment: Concentration of compound in serum of mouse 180 min after oral administration of 10 mg dose; type: functional, organism-based; method in brief: as §1
Proteus vulgaris [23] = experiment: Antimicrobial activity against Proteus vulgaris CN329 in mice in experiment 1; type: functional, Mus musculus
Escherichia coli [24] = experiment: Antimicrobial activity against Escherichia coli CN348 in mice in experiment 3; type: functional, Mus musculus
Mus musculus [25] = experiment: Half-life in serum of mice after oral administration of 10 mg dose; type: functional, organism-based; method in brief: as §1
Mus musculus [26] = experiment: Half-life in serum of mice after oral administration of 2 mg dose; type: functional, organism-based; method in brief: as §1
Streptococcus pyogenes [27] = experiment: Antimicrobial activity against streptococcus pyogenes CN10 in mice in experiment 3; type: functional, Mus musculus
Mus musculus [28] = experiment: Concentration of compound in serum of mouse 10 min after oral administration of 10 mg dose; type: functional, organism-based; method in brief: as §1
Klebsiella pneumoniae [29] = experiment: Antimicrobial activity against Klebsiella pneumoniae CN3632 in mice in experiment 3; type: functional, Mus musculus
Mus musculus [30] = experiment: Concentration of compound in serum of mouse 360 min after oral administration of 10 mg dose; type: functional, organism-based; method in brief: as §1
Mus musculus [31] = experiment: Concentration of compound in serum of mouse 90 min after oral administration of 2 mg dose; type: functional, organism-based; method in brief: as §1
[32] = biological target: T3, Dihydrofolate reductase (Rattus norvegicus); experiment: Compound was tested for inhibitory activity against Dihydrofolate reductase of rat liver at 22400 M

SMILES: COc1cc(Cc2cnc(N)nc2N)cc(OC)c1OCCCCN1C(=O)c2ccccc2C1=O
IC50 (Dihydrofolate reductase [1]): 54 µM

SMILES: COC(=O)CCCCCOc1c(OC)cc(Cc2cnc(N)nc2N)cc1OC
IC50 (Dihydrofolate reductase [1]): 1100 µM

SMILES: CCCCCOc1c(OC)cc(Cc2cnc(N)nc2N)cc1OC
IC50 (Dihydrofolate reductase [1]): 270 µM

SMILES: CCCCCCOc1c(OC)cc(Cc2cnc(N)nc2N)cc1OC
IC50 (Dihydrofolate reductase [1]): 200 µM

SMILES: CCc1c(OC)cc(Cc2cnc(N)nc2N)cc1OC
IC50 (Dihydrofolate reductase [1]): 200 µM

SMILES: CCOC(=O)COc1c(OC)cc(Cc2cnc(N)nc2N)cc1OC
inhibition [5]: 12%

SMILES: COc1cc(Cc2cnc(N)nc2N)cc(OC)c1OCCN1CCOCC1
IC50 (Dihydrofolate reductase [1]): > 440 µM

SMILES: COc1cc(Cc2cnc(N)nc2N)cc(OC)c1OCCCN1CCCCC1
inhibition [5]: 20%

Further lines, with some results ahead:

IC50 (Dihydrofolate reductase [1]): 47 µM
SMILES: COc1cc(Cc2cnc(N)nc2N)cc(OC)c1OCc1ccccc1

IC50 (Dihydrofolate reductase [1]): 69 µM
SMILES: COc1cc(Cc2cnc(N)nc2N)cc(OC)c1OCCCN1C(=O)c2ccccc2C1=O

IC50 (Dihydrofolate reductase [2]): 250 µM
SMILES: CCCOc1c(OC)cc(Cc2cnc(N)nc2N)cc1OC

IC50 (Dihydrofolate reductase [2]): 620 µM | IC50 (Dihydrofolate reductase [3]): 0.0075 µM
SMILES: CCOc1c(OC)cc(Cc2cnc(N)nc2N)cc1OC

inhibition [4]: 8%
SMILES: COc1cc(Cc2cnc(N)nc2N)cc(OC)c1Oc1ccc(N)cc1

IC50 (Dihydrofolate reductase [1]): 580 µM
SMILES: CCCCOc1c(OC)cc(Cc2cnc(N)nc2N)cc1OC

inhibition [5]: 38%
SMILES: COc1cc(Cc2cnc(N)nc2N)cc(OC)c1OCCN

IC50 (Dihydrofolate reductase [1]): > 400 µM
SMILES: COc1cc(Cc2cnc(N)nc2N)cc(OC)c1OCCO

IC50 (Dihydrofolate reductase [9]): 480 µM
SMILES: C=CCOc1c(OC)cc(Cc2cnc(N)nc2N)cc1OC
Concentration (Mus musculus [6]): 18 µg/mL | ED50 (Klebsiella pneumoniae [7]): 4.6 mg mouse-1 | Concentration (Mus musculus [8]): 0.26 µg/mL | Concentration (Mus musculus [10]): < 0.1 µg/mL | ED50 (Klebsiella pneumoniae [11]): 10 mg mouse-1 | ED50 (Staphylococcus aureus [12]): 8.1 mg mouse-1 | ED50 (Staphylococcus aureus [13]): >10 mg mouse-1 | ED50 (Escherichia coli [14]): 7.5 mg mouse-1 | ED50 (Staphylococcus aureus [15]): 2.5 mg mouse-1 | Concentration (Mus musculus [16]): 51 µg/mL | ED50 (Streptococcus pyogenes [17]): 4.3 mg mouse-1 | ED50 (Streptococcus pyogenes [18]): 12 mg mouse-1 | ED50 (Proteus vulgaris [19]): >10 mg mouse-1 | Concentration (Mus musculus [20]): 59 µg/mL | ED50 (Escherichia coli [21]): 11 mg mouse-1 | Concentration (Mus musculus [22]): 27 µg/mL | ED50 (Proteus vulgaris [23]): 10 mg mouse-1 | ED50 (Escherichia coli [24]): >10 mg mouse-1 | T1/2 (Mus musculus [25]): 66 min | T1/2 (Mus musculus [26]): 21 min | ED50 (Streptococcus pyogenes [27]): 5.1 mg mouse-1 | Concentration (Mus musculus [28]): 84 µg/mL | ED50 (Klebsiella pneumoniae [29]): >10 mg mouse-1 | Concentration (Mus musculus [30]): 2.8 µg/mL | Concentration (Mus musculus [31]): 1 µg/mL

inhibition [32]: 20%
SMILES: COc1cc(Cc2cnc(N)nc2N)cc(OC)c1OCC(=O)O
